Assay results from different studies.
Observed: cell growth or viability

| SMILES | cell line | test | setting | CC50 [µM] |
| --- | --- | --- | --- | --- |
| O=c1[nH]cc(F)c(=O)[nH]1 | Caco-2 | crystal violet | 72 h | 390 |
| CCC[C@H](NC(=O)[C@H](CC1CCCCC1)NC(=O)[C@@H](NC(=O)CC12CC3CC(CC(C3)C1)C2)C(C)(C)C)C(=O)C(=O)NC1CC1 | RD | neutral red |  | < 2 |
| CCN(CC)c1ccc(C(=O)NCCc2c(C)[nH]c3ccccc23)cc1 | C6 glioma |  |  | < 500 |
| CN1CCc2c(c3ccccc3n2Cc2ccc(C(=O)NO)cc2)C1 | LLC-MK2 | MTS | 48 h | > 20 |
| Cc1cc2ccccc2n1CCNC(=O)c1ccc(N2CCOCC2)c(F)c1 | C6 glioma |  |  | < 500 |
| CCOC(=O)CC1SC(=NN=Cc2cccc(O)c2)NC1=O (centres unmarked) | LLC-MK2 | MTT | 96 h, pH 7.2 | 614 |
| CCC[C@H](NC(=O)[C@@H](NC(=O)[C@@H](NC(=O)CC12CC3CC(CC(C3)C1)C2)C(C)(C)C)C1CCCCC1)C(=O)C(=O)NC1CC1 | RD | neutral red |  | < 2 |
| CCOC(=O)c1csc(NN=C(C)c2ccccc2)n1 | LLC-MK2 | MTT | 96 h, pH 7.2 | 292 |
| CCOC(=O)c1cnc2ccc(-c3ccc(C(C)C)cc3)cc2c1 | RD | ATP luminescence | 72 h | > 2.5 |
| CCOC(=O)CC1SC(=NN=C2CCCc3ccccc32)NC1=O (centres unmarked) | LLC-MK2 | MTT | 96 h, pH 7.2 | 280 |
| CCc1nc(-c2cnc3ccc(-c4ccccc4N)cc3c2)no1 | RD | ATP luminescence | 72 h | 21 |
| Cc1cn([C@H]2C[C@H](N=[N+]=[N-])[C@@H](CO)O2)c(=O)[nH]c1=O | Caco-2 | crystal violet | 72 h | 56.1 |
| CCOC(=O)c1csc(NN=Cc2cccc(OC)c2)n1 | LLC-MK2 | MTT | 96 h, pH 7.2 | 641 |
| O=C(CCCCCCC(=O)Nc1ccccc1)NO | LLC-MK2 | MTS | 48 h | 5.94 |
